From PubChem
Hits are enriched below; roughly 3.8% of the tested compounds scored in any of these assays.
KCNQ1 inh: inhibitors of human KCNQ1 channel, primary screen, cell-based, thallium flux, high-throughput; B-score at 10 µM; hit rate 1.3% among 310,000; CHO-K1 KCNQ1, FluxOR thallium flux fluorescence; hits give high values; Potassium voltage-gated channel subfamily KQT member 1 (Homo sapiens), P51787;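 active means compounds whose thallium flux B-score, printed positive for inhibition, exceeds three library SD while starting fluorescence stays within three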;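 further: channel opened by potassium depolarization with thallium stimulus after 20 min compound exposure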
KCNQ1 pot: potentiators or activators of KCNQ1 channel, primary screen, cell-based, thallium flux, high-throughput; CHO-K1 KCNQ1, thallium flux FluxOR fluorescence; hits give high values; B-score at 10 µM; hit rate 0.35% among 310,000; AID 2648, 2010;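 active means fluorescence ratio B-score, a plate-corrected score, at least three library SD, with initial intensity B-score within 5 SD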
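assay system = CHO-K1 cells stably expressing KCNQ1 | medium = assay buffer, equal DMSO in all wells | timing = 37 °C overnight plating, 90-min dark dye load, 20-min compound pretreatment | measured by = kinetic FluxOR thallium fluorescence, 10-s 1-Hz baseline, 110-s post-stimulus read | measure = fluorescence change relative to baseline, converted to B score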
KCNK3 block: human KCNK3 channel inhibitors, primary screen, CHO cells, FluxOR thallium flux, B-score; Potassium channel subfamily K member 3 (Homo sapiens), O14649; FluxOR fluorescence; hits give low values; B-score at 10 µM; hit rate 0.84% among 340,000; AID 602410, 2012;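 active means B-score under library mean minus 4 SD, starting fluorescence ratio at most library mean plus 5 SD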;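 further: more negative B-score means stronger inhibition of thallium flux through KCNK3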
Target sequence (O14649 whole entry, looked up): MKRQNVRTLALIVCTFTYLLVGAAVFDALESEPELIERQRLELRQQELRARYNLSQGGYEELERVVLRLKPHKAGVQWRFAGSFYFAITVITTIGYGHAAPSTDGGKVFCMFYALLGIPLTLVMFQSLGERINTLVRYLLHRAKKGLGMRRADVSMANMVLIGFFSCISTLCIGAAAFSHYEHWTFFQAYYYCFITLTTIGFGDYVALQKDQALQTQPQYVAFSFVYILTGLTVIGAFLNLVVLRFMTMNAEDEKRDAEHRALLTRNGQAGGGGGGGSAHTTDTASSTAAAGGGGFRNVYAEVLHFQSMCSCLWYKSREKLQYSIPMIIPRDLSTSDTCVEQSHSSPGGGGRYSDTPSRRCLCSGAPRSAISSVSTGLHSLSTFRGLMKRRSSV
hERG rescue: hERG rescue from dofetilide block, primary screen, cell-based, CHO-hERG, FluxOR thallium flux, dofetilide IC70; Voltage-gated inwardly rectifying potassium channel KCNH2 (Homo sapiens), Q12809; dofetilide IC70 present; activation (rescue from dofetilide block), less the hit threshold, % at 10 µM; hit rate 0.51% among 310,000; AID 1511, 2009;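 active means activation above the mean of controls blocked by dofetilide plus 5 SD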;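 further: thallium influx through hERG after potassium depolarization seen as dye fluorescence rise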
Kir21 inh: inhibitors of mouse Kir2.1 inward-rectifier potassium channel; Inward rectifier potassium channel 2 (Mus musculus), P35561; HEK293-Kir2.1, FluxOR thallium flux fluorescence; hits give low values; B-score at 10 µM; hit rate 0.85% among 310,000; AID 1672, 2009;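 active means fluorescence ratio B-score at or below minus 3 SD of library scores, with starting-brightness B-score within 2 SD, cut at about -4.2 in these data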;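 further: channel flux triggered by added potassium and thallium sulfate stimulus; B-score of peak minus minimum fluorescence over baseline after thallium stimulus; more negative B-score means stronger Kir2.1 block with less thallium influx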
KCNK9 inh: KCNK9 potassium channel inhibitors, primary screen, HEK293 cells, thallium flux. Potassium channel subfamily K member 9 (Homo sapiens), Q9NPC2. FluxOR thallium flux fluorescence; hits give low values. B-score at 10 µM. hit rate 1.2% among 310,000. AID 488922, 2010;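 active means ratio B-score over 3 SD below the library mean, with starting fluorescence within 5 SD of its mean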;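 further: negative B-score means less thallium flux so channel inhibition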
* hit, by the source's call.

For Cc1ccc(C(=O)COc2ccc3ccc(=O)oc3c2)cc1 the results were KCNQ1 inh inactive, KCNQ1 pot inactive, KCNK3 block inactive, hERG rescue -9.7, Kir21 inh -0.4 and KCNK9 inh inactive.
For Cc1ccc(NC(=O)CSCC(=O)NCCc2ccccc2)cc1 the results were KCNQ1 inh inactive, KCNQ1 pot inactive, KCNK3 block inactive, hERG rescue -10.1, Kir21 inh -0.39 and KCNK9 inh inactive.
`CCOc1ccc(OCCC(=O)N(CC)CC(=O)NCc2cccs2)cc1` gave KCNK3 block inactive.
For CCN(C(=O)N1CCOCC1)c1ccccc1C the results were KCNQ1 inh inactive, KCNQ1 pot inactive, KCNK3 block inactive, hERG rescue -9.1, Kir21 inh 0.03 and KCNK9 inh inactive.
Cc1ccc(C23CC4CC(CC(NC(=O)NCCN(C)C)(C4)C2)C3)cc1 was read as KCNQ1 inh inactive, KCNQ1 pot inactive, KCNK3 block inactive, hERG rescue -5.9, Kir21 inh -4.35* and KCNK9 inh inactive.
For Cc1ccc(C)c(NC(=O)C2CCCC2)c1 the results were KCNQ1 inh inactive, KCNQ1 pot inactive, KCNK3 block inactive, hERG rescue -5.3, Kir21 inh -0.42 and KCNK9 inh inactive.
CCN1CCc2c(sc(NC(=O)c3ccc(S(=O)(=O)N(C)CC4CCCO4)cc3)c2C(N)=O)C1 (stereo not drawn) was read as KCNQ1 inh inactive, KCNQ1 pot inactive, KCNK3 block inactive, hERG rescue -9.9, Kir21 inh -0.34 and KCNK9 inh inactive.
O=C(NCC(c1ccco1)N1CCCCC1)c1cccc(S(=O)(=O)Nc2ccc(F)cc2)c1 (stereo not drawn) was read as KCNK3 block inactive.
For O=C(Nc1cccnc1)Nc1cccc([N+](=O)[O-])c1 the results were KCNQ1 inh 6*, KCNQ1 pot inactive, KCNK3 block inactive, hERG rescue -6.4, Kir21 inh -0.11 and KCNK9 inh inactive.
`Cc1nc(C2CCC3C4CCC5=CC(=O)CC[C@]5(C)C4CC[C@]23C)cs1` (stereo partly drawn) gave KCNQ1 inh 7*, KCNQ1 pot inactive, hERG rescue -14.3, Kir21 inh -1.1 and KCNK9 inh inactive.
Cc1ccnc(NC(=O)CNC(=O)c2ccc3c(c2)OCO3)c1 was read as KCNQ1 inh inactive, KCNQ1 pot 15*, KCNK3 block inactive, hERG rescue -5.7, Kir21 inh -0.05 and KCNK9 inh inactive.
COc1cccc(CN2CCN(S(=O)(=O)c3ccc(Br)cc3)CC2)c1 was read as KCNQ1 inh inactive, KCNQ1 pot inactive, KCNK3 block -9.71*, hERG rescue -2.8, Kir21 inh -0.46 and KCNK9 inh inactive.
Screening Cc1ccc(C2=NOC(c3nnc(-c4ccccc4)o3)C2)cc1 (stereo not drawn) returned KCNQ1 inh inactive, KCNQ1 pot 8*, KCNK3 block inactive, hERG rescue -1.3, Kir21 inh -0.04 and KCNK9 inh inactive.
O=C(COC(=O)CCNS(=O)(=O)c1ccc2c(c1)OCCO2)NC1CCCc2ccccc21 (stereo not drawn) was read as KCNQ1 inh inactive, KCNQ1 pot inactive, KCNK3 block inactive, hERG rescue 5.3*, Kir21 inh -0.04 and KCNK9 inh inactive.
Screening Cn1c(N)c(C(=O)COC(=O)c2ccc3c(c2)C(=O)N(c2ccc(Cl)cc2)C3=O)c(=O)n(C)c1=O returned KCNQ1 inh inactive, KCNQ1 pot inactive, KCNK3 block inactive, hERG rescue -11.1, Kir21 inh -0.46 and KCNK9 inh inactive.
Screening Cc1cc(C)c2nc(N3CCN(C)CC3)c(C#N)cc2c1 returned KCNQ1 inh inactive, KCNQ1 pot inactive, KCNK3 block inactive, hERG rescue -11.9, Kir21 inh -1.21 and KCNK9 inh inactive.
O=C(CCN1Cc2ccccc2C1)c1ccc2c(c1)OCCO2 was read as KCNQ1 inh inactive, KCNQ1 pot 8*, KCNK3 block inactive, hERG rescue -5.2, Kir21 inh -2.2 and KCNK9 inh inactive.
CC1CCCN(S(=O)(=O)c2ccc(S(=O)(=O)N3CCCC3)cc2)C1 (stereo not drawn) was read as KCNQ1 inh inactive, KCNQ1 pot inactive, KCNK3 block inactive, hERG rescue -11.3, Kir21 inh -1.23 and KCNK9 inh inactive.
For N#Cc1c(NC(=O)C(=O)NCCCN2CCOCC2)sc2c1CCC2 the results were KCNQ1 inh inactive, KCNQ1 pot inactive, KCNK3 block inactive, hERG rescue -11.4, Kir21 inh -0.97 and KCNK9 inh inactive.
Cc1cccc(N(C(=O)CNC(=O)c2cccs2)C(C(=O)NC2CCCC2)c2ccncc2)c1 (stereo not drawn) was read as KCNQ1 inh inactive, KCNQ1 pot inactive, KCNK3 block inactive, hERG rescue -6.6, Kir21 inh 1.23 and KCNK9 inh inactive.
Screening CSc1ncccc1C(=O)Nc1ccccc1N1CCOCC1 returned KCNK3 block inactive.
For COc1ccc(CNCCCC(=O)Nc2c(Cl)ccc(C)c2Cl)cc1OC the results were KCNQ1 inh inactive, KCNQ1 pot inactive, KCNK3 block inactive, hERG rescue -6.6, Kir21 inh -0.66 and KCNK9 inh inactive.
`CCOC(=O)/C(=C/C=C/c1ccccc1)NC(=O)c1ccccc1` gave KCNQ1 inh inactive, KCNQ1 pot inactive, KCNK3 block inactive, hERG rescue -13.4, Kir21 inh -0.64 and KCNK9 inh -7.39*.
Screening O=C(CSc1nccn1-c1ccc(Cl)cc1)N1CCCc2ccccc21 returned KCNQ1 inh inactive, KCNQ1 pot inactive, KCNK3 block inactive, hERG rescue -9.2, Kir21 inh -9.34* and KCNK9 inh inactive.
Screening Cc1ccc(C(C)C)c(OCC(=O)NCC(c2cccs2)N2CCOCC2)c1 (stereo not drawn) returned KCNQ1 inh inactive, KCNQ1 pot inactive, KCNK3 block inactive, hERG rescue -15.2, Kir21 inh -6.22* and KCNK9 inh inactive.
Cc1ccc2nc(/C(C#N)=C\c3ccc(N4CCCCC4)c([N+](=O)[O-])c3)[nH]c2c1 was read as KCNQ1 inh 8*, KCNQ1 pot inactive, KCNK3 block inactive, hERG rescue -18.0, Kir21 inh 0.24 and KCNK9 inh inactive.
For CC(=O)NC(Cc1ccc(C)cc1)C(=O)NC1CCN(c2ncccc2[N+](=O)[O-])CC1 (stereo not drawn) the results were KCNQ1 inh inactive, KCNQ1 pot inactive, KCNK3 block inactive, hERG rescue 2.4, Kir21 inh 0.67 and KCNK9 inh inactive.
